Data on 3 compounds can be found in ChEMBL document CHEMBL5131398, “Novel nucleocapsid protein-targeting phenanthridine inhibitors of SARS-CoV-2” (Eur J Med Chem, 2022).

For data set [1], the system named is SARS-CoV-2. The data set can be described thus: Antiviral activity against Severe acute respiratory syndrome coronavirus 2 infected in African green monkey Vero E6 cells assessed as inhibition of viral cytopathic effect at 0.32 uM incubated for 72 hrs by CCK8 assay relative to control. Type of data set: functional. Further details: scale not given: the % may be the effect or the level left.

For data set [2], the system named is SARS-CoV-2. Nature of the data set: Antiviral activity against Severe acute respiratory syndrome coronavirus 2 infected in African green monkey Vero E6 cells assessed as inhibition of viral cytopathic effect at 1.6 uM incubated for 72 hrs by CCK8 assay relative to control. Also noted: scale not given: the % may be the effect or the level left. Type of data set: functional. For orientation: Damage to the host cells serves as the signal in cytopathic effect assays.

Data set [3] relates to SARS-CoV-2. The data set can be described thus: Antiviral activity against Severe acute respiratory syndrome coronavirus 2 infected in African green monkey Vero E6 cells assessed as inhibition of viral cytopathic effect at 8 uM incubated for 72 hrs by CCK8 assay relative to control. It counts as functional. Further details: scale not given: the % may be the effect or the level left.

A further data set deals with Vero C1008. The data set can be described thus: Cytotoxicity against African green monkey Vero E6 cells assessed as reduction in cell viability incubated for 72 hrs by CCK8 assay. The conditions noted are these: chlorocebus sabaeus, vero c1008, 72 h. Type of data set: toxicity, cell-based. In short, it runs like this:
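Vero E6 cells were seeded and grown overnight, then exposed to a range of compound concentrations for 72 h. Viability was read by CCK8. Triplicate.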
On the technique in general: Formazan colour is commonly taken as a measure of viable cells.

For data set [4], the system named is SARS-CoV-2. Nature of the data set: Antiviral activity against Severe acute respiratory syndrome coronavirus 2 infected in African green monkey Vero E6 cells assessed as inhibition of viral cytopathic effect at 0.064 uM incubated for 72 hrs by CCK8 assay relative to control. It counts as functional. Also noted: scale not given: the % may be the effect or the level left.

In data set [5] the test system is SARS-CoV-2. Nature of the data set: Antiviral activity against Severe acute respiratory syndrome coronavirus 2 infected in African green monkey Vero E6 cells assessed as inhibition of viral cytopathic effect at 200 uM incubated for 72 hrs by CCK8 assay relative to control. It counts as functional. Also noted: scale not given: the % may be the effect or the level left.

Data set [6] concerns SARS-CoV-2. The data set can be described thus: Antiviral activity against Severe acute respiratory syndrome coronavirus 2 infected in African green monkey Vero E6 cells assessed as inhibition of viral cytopathic effect at 40 uM incubated for 72 hrs by CCK8 assay relative to control. It counts as functional. Also noted: scale not given: the % may be the effect or the level left.

Data set [7] has as its system SARS-CoV-2. The data set can be described thus: Antiviral activity against Severe acute respiratory syndrome coronavirus 2 infected in African green monkey Vero E6 cells assessed as reduction in viral RNA copies at 3.125 uM incubated for 48 hrs by RT-qPCR analysis relative to control. Type of data set: functional. Also noted: scale not given: the % may be the effect or the level left. Background: Quantitative PCR measures a nucleic acid by following its amplification.

The subject of data set [8] is SARS-CoV-2. The data set can be described thus: Antiviral activity against Severe acute respiratory syndrome coronavirus 2 infected in African green monkey Vero E6 cells assessed as inhibition of viral cytopathic effect incubated for 72 hrs by CCK8 assay. It counts as functional, organism-based. The conditions noted are these: Severe acute respiratory syndrome coronavirus 2, Vero C1008, 72 h.

The subject of data set [9] is SARS-CoV-2. The data set can be described thus: Antiviral activity against Severe acute respiratory syndrome coronavirus 2 infected in African green monkey Vero E6 cells assessed as reduction in viral RNA copies at 100 uM incubated for 48 hrs by RT-qPCR analysis relative to control. It counts as functional. Further details: scale not given: the % may be the effect or the level left.

Data set [10] concerns SARS-CoV-2. The data set can be described thus: Antiviral activity against Severe acute respiratory syndrome coronavirus 2 infected in African green monkey Vero E6 cells assessed as reduction in viral RNA copies at 6.25 uM incubated for 48 hrs by RT-qPCR analysis relative to control. It counts as functional. Further details: scale not given: the % may be the effect or the level left.

In data set [11] the test system is SARS-CoV-2. The data set can be described thus: Antiviral activity against Severe acute respiratory syndrome coronavirus 2 infected in African green monkey Vero E6 cells assessed as reduction in viral RNA copies at 50 uM incubated for 48 hrs by RT-qPCR analysis relative to control. Further details: scale not given: the % may be the effect or the level left. It counts as functional.

Data set [12] concerns SARS-CoV-2. The data set can be described thus: Antiviral activity against Severe acute respiratory syndrome coronavirus 2 infected in African green monkey Vero E6 cells assessed as reduction in viralN-terminal 6-histidine tagged RNA copies at 12.5 uM incubated for 48 hrs by RT-qPCR analysis relative to control. Type of data set: functional. Further details: scale not given: the % may be the effect or the level left.

A value given as a limit tells only on which side of the number the result lay.

A word on the CC50: it is the concentration that lowers cell viability or growth by half. Consider `CCC(CC)COC(=O)[C@H](C)N[P@](=O)(OC[C@H]1O[C@@](C#N)(c2ccc3c(N)ncnn23)[C@H](O)[C@@H]1O)Oc1ccccc1`, for which the Activity in the data set on SARS-CoV-2 [1] worked out at 22.283%; in the data set on SARS-CoV-2 [2], 56.674%; in the data set on SARS-CoV-2 [3], 103.72%; in the data set on SARS-CoV-2 [4] it was 16.557%; in the data set on SARS-CoV-2 [5], 81.893%; in the data set with SARS-CoV-2 [6], 97.265%. The CC50 in the data set with Vero C1008 is more than 200 µM.
One may read the EC50 as the midpoint of the concentration-response curve. On to `CCN1Cc2cc(OC)c(OC)cc2-c2cccc(N)c21`, for which the Activity in the data set on SARS-CoV-2 [7] amounted to 45.99%; in the data set on SARS-CoV-2 [1], 44.04%; with SARS-CoV-2 [9], 72.33%; in the data set with SARS-CoV-2 [10], 53.79%; in the data set on SARS-CoV-2 [2], 69.61%; in the data set with SARS-CoV-2 [3], 73.32%. Further, the Activity with SARS-CoV-2 [11] was 76.41%; in the data set with SARS-CoV-2 [4], 42.07%; in the data set on SARS-CoV-2 [5] it was 97.85%; with SARS-CoV-2 [6], 87.56%; with SARS-CoV-2 [12], 61.27%. Also, the EC50 with SARS-CoV-2 [8] is 3.69 µM. Moreover, the CC50 with Vero C1008 is more than 200 µM.
In the case of `CCN1Cc2cc(OC)c(OC)cc2-c2cccc(NC(=O)C(F)(F)F)c21`, the Activity in the data set on SARS-CoV-2 [7] amounted to 56.23%; with SARS-CoV-2 [1], 66.95%; in the data set with SARS-CoV-2 [9], 97.83%; in the data set on SARS-CoV-2 [10], 54.85%; in the data set with SARS-CoV-2 [2] it was 84.14%; with SARS-CoV-2 [3], 82.36%. Moreover, the Activity in the data set on SARS-CoV-2 [11] is 68.9%; in the data set on SARS-CoV-2 [4] it was 49.07%; with SARS-CoV-2 [5], 99.6%; in the data set on SARS-CoV-2 [6], 87.41%; in the data set on SARS-CoV-2 [12], 68.79%. Also, in the data set on SARS-CoV-2 [8], the EC50 turned out to be 2.18 µM. Also, the CC50 in the data set with Vero C1008 is more than 200 µM.
